In ChEMBL document CHEMBL4152356, “Amphipathic sulfonamidobenzamides mimicking small antimicrobial marine natural products; investigation of antibacterial and anti-biofilm activity against antibiotic resistant clinical isolates” (Bioorg Med Chem, 2018):

Columns and labels:
Staphylococcus aureus [1] = test: Antibacterial activity against Staphylococcus aureus ATCC 9144 after 48 hrs by microdilution method; format: functional; conditions: ATCC 9144, 48 h
Outline: (§1)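 Broth microdilution (CLSI M07-A9, modified) in Mueller-Hinton broth; inoculum about 2.5-3 × 10^4 cells/ml mixed 1:1 with serial compound dilutions. Stock solutions in up to 100% DMSO, final DMSO ≤1%. Incubated 35 °C for 48 h.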

Pseudomonas aeruginosa [2] = test: Antibacterial activity against Pseudomonas aeruginosa PAO1 DSM 19880 ATCC 15692 after 48 hrs by microdilution method; format: functional; conditions: PAO1 DSM 19880 ATCC 15692, 48 h; outline: as §1
Escherichia coli [3] = test: Antibacterial activity against Escherichia coli ATCC 25922 after 48 hrs by microdilution method; format: functional; conditions: ATCC 25922, 48 h; outline: as §1
MRC5 = test: Cytotoxicity against human MRC5 cells after 72 hrs by MTS assay; format: cell-based; conditions: MRC5, 72 h
Outline: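 MRC-5 lung fibroblasts in DMEM with 10% FBS, 37 °C, 5% CO2; seeded at 4000 cells/well, adhered 24 h, medium replaced. Two-fold dilutions up to 100 µg/ml for 72 h, then MTS for 1 h and absorbance at 485 nm. Controls were 1% DMSO (negative) and 0.5% Triton X-100 (positive). EC50 is the concentration giving 50% inhibition of survival.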

Bacillus subtilis = test: Antibacterial activity against Bacillus subtilis 168 ATCC 23857 after 48 hrs by microdilution method; format: functional; conditions: subsp. subtilis str. 168 ATCC 23857, 48 h; outline: as §1
[4] = Selectivity index, ratio of EC50 for human RBC to MIC for methicillin resistant Staphylococcus epidermidis RP62A ATCC 35984/CCUG 31568; format: toxicity; conditions: human red blood cells (RBC), read-out: Selectivity Index
Outline: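 SI = hemolytic EC50 / MRSE MIC. Hemolysis: washed human RBCs (heparinized blood, healthy adult donor) at 10% in PBS pH 7.4, mixed 9:1 with serial compound dilutions, 37 °C for 1 h. 0.05% Triton X-100 set 100% lysis, 0.5% DMSO set baseline. MIC from MHB microdilution, 35 °C, […].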

[5] = system: Corynebacterium glutamicum; test: Antibacterial activity against Corynebacterium glutamicum ATCC 13032 after 48 hrs by microdilution method; format: functional; conditions: ATCC 13032, 48 h; outline: as §1
Erythrocyte = test: Hemolytic activity against human RBC measured after 1 hr; format: cell-based
Outline: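 Washed human RBCs from a healthy donor (heparinized) at 10% in PBS pH 7.4, mixed 9:1 with serial compound dilutions, 37 °C for 1 h. Baseline set by 0.5% DMSO in 50% PBS, 100% lysis by 0.05% Triton X-100. EC50 is the concentration giving 50% lysis.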

[6] = system: Staphylococcus epidermidis; test: Antibacterial activity against methicillin resistant Staphylococcus epidermidis RP62A ATCC 35984/CCUG 31568 after 48 hrs by microdilution method; format: functional; conditions: RP62A ATCC 35984/CCUG 31568, 48 h
Outline: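 Broth microdilution (modified CLSI M07-A9) against the MRSE reference strain. Inoculum of about 2.5-3 × 10^4 cells/ml in Mueller-Hinton broth mixed 1:1 with serial compound dilutions; final DMSO ≤1%. Incubated 35 °C, 48 h.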

Enterococcus sp. = test: Antibacterial activity against Enterococcus sp. clinical isolates after 24 hrs by microdilution method; format: functional
Outline: (§2)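 Clinical isolate screen by broth microdilution with about 1-1.2 × 10^6 cells/ml and 24 h incubation. MIC is the lowest concentration with no growth. For isolate collections, MIC90 is the MIC inhibiting ≥90% of isolates. Multidrug resistance was defined as resistance to at least […] antimicrobial class.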

Staphylococcus aureus [7] = test: Antibacterial activity against Staphylococcus aureus clinical isolates after 24 hrs by microdilution method; format: functional; outline: as §2
Klebsiella pneumoniae = test: Antibacterial activity against Klebsiella pneumoniae clinical isolates after 24 hrs by microdilution method; format: functional; outline: as §2
Pseudomonas aeruginosa [8] = test: Antibacterial activity against Pseudomonas aeruginosa clinical isolates after 24 hrs by microdilution method; format: functional; outline: as §2
Escherichia coli [9] = test: Antibacterial activity against Escherichia coli clinical isolates after 24 hrs by microdilution method; format: functional; outline: as §2
[10] = system: Staphylococcus epidermidis; test: Antibiofilm activity against Staphylococcus epidermidis RP62A ATCC 35984/CCUG 31568 incubated for 24 +/- 2 hrs by crystal violet staining based assay; format: functional
Outline: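 Mature S. epidermidis RP62A biofilms: filtered overnight TSB culture adjusted to 2 McFarland, diluted in TSB with 1% glucose to about 6 × 10^6 CFU/ml, grown 24 ± 2 h at 37 °C static, then PBS-washed. Compounds in 50% TSBglu added for 24 ± 2 h at 37 °C. Biomass given as % of untreated control; ≥90% eradication threshold. Compounds tested at 2x, 5x and 10x MIC, 4-8 parallels on 2-3 plates, highest and lowest values excluded.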

SMILES | MIC (Staphylococcus aureus [1]) | MIC (Pseudomonas aeruginosa [2]) | MIC (Escherichia coli [3]) | EC50 (MRC5) | MIC (Bacillus subtilis) | selectivity ratio [4] | MIC [5] | EC50 (Erythrocyte) | MIC [6] | MIC (Enterococcus sp.) | MIC (Staphylococcus aureus [7]) | MIC (Klebsiella pneumoniae) | MIC (Pseudomonas aeruginosa [8]) | MIC (Escherichia coli [9]) | MBIC=>90 [10]
CC(C)(C)c1cc(C(C)(C)C)cc(S(=O)(=O)NCc2ccc(C(=O)NCCN)cc2)c1.Cl | 32 µg/mL | 32 µg/mL | 32 µg/mL | 20 µg/mL | 8 µg/mL | 6 | 8 µg/mL | 92 µg/mL | 16 µg/mL | – | – | – | – | – | –
CN(c1ccc(C(=O)NCCN)cc1)S(=O)(=O)c1cc(C(C)(C)C)cc(C(C)(C)C)c1.Cl | 16 µg/mL | 32 µg/mL | 16 µg/mL | 5 µg/mL | 8 µg/mL | 3 | 16 µg/mL | 53 µg/mL | 16 µg/mL | – | – | – | – | – | –
CC(C)(C)c1cc(C(C)(C)C)cc(S(=O)(=O)Nc2ccc(CC(=O)NCCN)cc2)c1.Cl | 32 µg/mL | 64 µg/mL | 64 µg/mL | 20 µg/mL | 16 µg/mL | 5 | 16 µg/mL | 73 µg/mL | 16 µg/mL | – | – | – | – | – | –
CN(c1ccc(C(=O)NCCCN)cc1)S(=O)(=O)c1cc(C(C)(C)C)cc(C(C)(C)C)c1.Cl | 16 µg/mL | 32 µg/mL | 16 µg/mL | 9 µg/mL | 8 µg/mL | 2 | 8 µg/mL | 28 µg/mL | 16 µg/mL | – | – | – | – | – | –
CC(C)(C)c1cc(C(C)(C)C)cc(S(=O)(=O)Nc2ccccc2C(=O)NCCNC(=N)N)c1.Cl | 4 µg/mL | 64 µg/mL | 32 µg/mL | 42 µg/mL | 8 µg/mL | 10 | 4 µg/mL | 77 µg/mL | 8 µg/mL | 32 µg/mL | 8 µg/mL | 128 µg/mL | 32 µg/mL | 64 µg/mL | –
Cl.N=C(N)NCCNC(=O)c1ccc(NS(=O)(=O)c2ccc3ccccc3c2)cc1 | 64 µg/mL | > 128 µg/mL | > 128 µg/mL | > 100 µg/mL | 64 µg/mL | > 4 | 32 µg/mL | > 128 µg/mL | 32 µg/mL | > 128 µg/mL | 128 µg/mL | > 128 µg/mL | > 128 µg/mL | > 128 µg/mL | 160 µg/mL
CC(C)(C)c1cc(C(C)(C)C)cc(S(=O)(=O)Nc2cccc(C(=O)NCCN)c2)c1.Cl | 16 µg/mL | 64 µg/mL | 32 µg/mL | 16 µg/mL | 8 µg/mL | 7 | 8 µg/mL | 58 µg/mL | 8 µg/mL | – | – | – | – | – | –
CC(C)(C)c1cc(C(C)(C)C)cc(S(=O)(=O)Nc2ccccc2C(=O)NCCN)c1.Cl | 32 µg/mL | 128 µg/mL | 64 µg/mL | 10 µg/mL | 32 µg/mL | 2 | 16 µg/mL | 56 µg/mL | 32 µg/mL | 32 µg/mL | 32 µg/mL | 128 µg/mL | 128 µg/mL | 128 µg/mL | –
CN(c1cccc(C(=O)NCCN)c1)S(=O)(=O)c1cc(C(C)(C)C)cc(C(C)(C)C)c1.Cl | 16 µg/mL | 32 µg/mL | 16 µg/mL | 10 µg/mL | 8 µg/mL | 2 | 8 µg/mL | 26 µg/mL | 16 µg/mL | – | – | – | – | – | –
CC(C)(C)c1cc(C(C)(C)C)cc(S(=O)(=O)N2CCC[C@H]2C(=O)NCCNC(=N)N)c1.Cl | 64 µg/mL | 128 µg/mL | > 128 µg/mL | > 100 µg/mL | 32 µg/mL | > 4 | 8 µg/mL | > 128 µg/mL | 32 µg/mL | – | – | – | – | – | –
Cc1cc(C)cc(S(=O)(=O)Nc2ccc(C(=O)NCCNC(=N)N)cc2)c1.Cl | 128 µg/mL | > 128 µg/mL | > 128 µg/mL | > 100 µg/mL | 64 µg/mL | > 2 | 64 µg/mL | > 128 µg/mL | 64 µg/mL | – | – | – | – | – | –
CC(C)(C)c1cc(C(C)(C)C)cc(S(=O)(=O)N2CCC(C(=O)NCCNC(=N)N)CC2)c1.Cl | 16 µg/mL | 128 µg/mL | 64 µg/mL | > 100 µg/mL | 16 µg/mL | 8 | 4 µg/mL | 124 µg/mL | 16 µg/mL | – | – | – | – | – | 80 µg/mL
CC(C)(C)c1cc(C(=O)Nc2ccccc2C(=O)NCCNC(=N)N)cc(C(C)(C)C)c1.Cl | – | – | – | 22 µg/mL | – | – | – | – | – | – | – | – | – | – | –
CC(C)(C)c1cc(C(C)(C)C)cc(S(=O)(=O)Nc2ccc(C(=O)NCCN)cc2)c1.Cl | 32 µg/mL | 64 µg/mL | 64 µg/mL | 25 µg/mL | 16 µg/mL | 2 | 8 µg/mL | 63 µg/mL | 32 µg/mL | – | – | – | – | – | –
CC(C)(C)c1cc(C(C)(C)C)cc(S(=O)(=O)Nc2cc3ccccc3cc2C(=O)NCCN)c1.Cl | 4 µg/mL | 32 µg/mL | 8 µg/mL | 22 µg/mL | 4 µg/mL | 5 | 2 µg/mL | 21 µg/mL | 4 µg/mL | 8 µg/mL | 8 µg/mL | 128 µg/mL | 32 µg/mL | 32 µg/mL | –
